# Most compounds without a hit are left out; they make up all but 2.3% or so of the library.
# TRPC4 potent: allosteric potentiators of mouse TRPC4 channel. actives 0.42% (n = 310,000). Q9QUQ5. HEK293 TRPC4beta/mu-opioid, DAMGO EC20, Fluo-4 Ca2+ flux; active compounds read high. B-score at 10 µM;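 active = B-score of calcium response area above 5 SD of library B-scores, with initial fluorescence ratio within 5 SD of library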;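 also: B-score of integrated fluorescence ratio over time as area under calcium response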
# Target sequence (Q9QUQ5 whole entry, looked up): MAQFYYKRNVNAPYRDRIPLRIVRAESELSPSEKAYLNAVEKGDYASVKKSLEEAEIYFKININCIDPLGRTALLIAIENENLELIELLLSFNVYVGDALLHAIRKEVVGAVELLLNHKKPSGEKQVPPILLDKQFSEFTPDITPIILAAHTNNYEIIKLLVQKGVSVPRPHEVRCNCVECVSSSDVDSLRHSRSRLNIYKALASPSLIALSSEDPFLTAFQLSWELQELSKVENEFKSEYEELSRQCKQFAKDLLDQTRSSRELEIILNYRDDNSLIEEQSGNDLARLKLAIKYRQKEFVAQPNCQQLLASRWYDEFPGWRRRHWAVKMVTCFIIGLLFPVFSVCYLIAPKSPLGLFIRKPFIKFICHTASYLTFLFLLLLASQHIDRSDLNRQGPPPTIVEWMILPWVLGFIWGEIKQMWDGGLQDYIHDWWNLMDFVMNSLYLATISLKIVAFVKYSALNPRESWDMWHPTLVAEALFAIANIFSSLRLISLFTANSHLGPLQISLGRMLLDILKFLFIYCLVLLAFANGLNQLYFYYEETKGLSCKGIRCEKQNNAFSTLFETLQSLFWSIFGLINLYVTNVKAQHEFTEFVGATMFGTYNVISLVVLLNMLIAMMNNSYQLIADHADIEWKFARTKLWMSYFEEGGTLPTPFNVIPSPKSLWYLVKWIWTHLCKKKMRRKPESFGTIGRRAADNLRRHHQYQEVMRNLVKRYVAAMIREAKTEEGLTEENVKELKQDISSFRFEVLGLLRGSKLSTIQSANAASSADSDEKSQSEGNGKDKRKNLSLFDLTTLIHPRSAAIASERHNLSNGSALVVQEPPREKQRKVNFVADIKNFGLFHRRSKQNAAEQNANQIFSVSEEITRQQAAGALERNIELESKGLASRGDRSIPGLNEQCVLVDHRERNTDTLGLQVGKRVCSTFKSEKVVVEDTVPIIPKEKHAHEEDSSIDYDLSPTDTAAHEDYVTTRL
# TRPC4 block: TRPC4 (mouse) channel inhibition; HEK293 TRPC4beta/mu-opioid, DAMGO-evoked Fluo4 calcium flux; active compounds read low; B-score at 10 µM; actives 0.39% (n = 300,000);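 active = B-score over 3 SD under the library average, no early fluorescence shift, positive overall ratio signal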
#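 Assay system – HEK293 line stably carrying TRPC4beta and mu-opioid receptor · Doses – single dose · Detection – Fluo4 calcium-dye fluorescence, kinetic read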
# TRPC6 inhibitor: blocks the mouse TRPC6 cation channel | Q61143 | HEK293-TRPC6, membrane potential dye, ACh-evoked depolarization; active compounds read low | B-score at 10 µM | actives 1.1% (n = 310,000) | AID 2553;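 active = B-score under library mean minus 3 SD, initial fluorescence not abnormally high, positive integrated signal ratio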;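 also: B-score derived from integrated fluorescence ratio over the kinetic read; more negative B-score means stronger inhibition of depolarization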
# TRPC6 act: mouse TRPC6 channel activation; Q61143; HEK293-TRPC6 membrane potential dye fluorescence; active compounds read high; B-score at 10 µM; actives 0.13% (n = 310,000);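 active = B-score of the integrated fluorescence ratio above library mean plus 3 SD, and starting fluorescence ratio within library mean plus 5 SD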;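 also: higher score means more depolarization so channel activation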
# TRPC4 act: TRPC4 (mouse) channel activation. Q9QUQ5. HEK293 TRPC4beta/mu-opioid, Fluo4 calcium fluorescence; active compounds read high. B-score at 10 µM. actives 0.49% (n = 310,000). AID 2237;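 active = B-score above 5 SD of library B-scores, and initial fluorescence ratio not above library mean plus 5 SD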;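 also: positive B-score marks a calcium rise read as TRPC4 activation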
#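 Assay system: HEK293 stable line with TRPC4beta plus mu-opioid receptor. Times: dye 45 min RT, read 110 s. Measured by: kinetic Fluo4 calcium fluorescence. Measure: B score of integrated ratio. Controls: assay buffer as low control, maximal DAMGO as high control.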
# TRPC4 sel inh 2: second selectivity test of TRPC6 inhibitors: effect on mouse TRPC4; shares compounds with TRPC6 inhibitor; HEK293 TRPC4/MOR, membrane potential dye fluorescence; channel activated by saturating DAMGO dose; actives 42% (n = 920); inhibition, % at 10 µM; AID 2776;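 active = compounds whose fluorescence signal differed from control wells by over 3 SD, either direction, in both duplicate plates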
# TRPC4 spec: mouse TRPC4 off-target activity of TRPC6 inhibitors; actives 61% (n = 920); HEK293 TRPC4/mu-opioid, membrane potential fluorescence; activity change, negative = inhibition, % at 10 µM; shares compounds with TRPC6 inhibitor;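 active = rise or fall in signal beyond 3 SD of buffer-only wells in both replicate plates, either sign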;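 also: integrated kinetic ratio of fluorescence range over baseline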
# HEK293 MPD ctr 2-1: parental HEK293 nonspecific activity of TRPC6 inhibitors, second screen; shares compounds with TRPC6 inhibitor; parental HEK293 membrane potential dye fluorescence; maximal acetylcholine challenge after compound addition; signal change vs control, % at 10 µM; AID 2779; actives 31% (n = 920);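 active = membrane potential signal moving either way by over 3 SD of the maximum-effect control, in both duplicate plates, meaning non-specific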
# HEK293 MPD ctr-1: parental HEK293 nonspecific activity of TRPC6 inhibitors; shares compounds with TRPC6 inhibitor; parental HEK293 membrane potential dye fluorescence; membrane potential signal change, % at 10 µM; actives 60% (n = 920); AID 2780;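 active = membrane potential signal shifting up or down by more than 3 SD of buffer-only wells, on both duplicate plates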
# HEK293 MPD ctr-2: counter-screen for TRPC6 modulators: effect in parental HEK293 cells | shares compounds with TRPC6 inhibitor | membrane potential dye fluorescence | membrane potential signal change, % at 10 µM | actives 51% (n = 2,400) | AID 488924;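 active = membrane potential signal moves up or down beyond 5 SD from buffer-only wells, on both duplicate plates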
# HEK293 MPD ctr 2-2: parental HEK293 nonspecific activity of TRPC6 modulators, second screen; shares compounds with TRPC6 inhibitor; membrane potential dye fluorescence; after compound, maximal acetylcholine stimulation; inhibition, % at 10 µM; actives 14% (n = 2,400); AID 488926;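 active = membrane potential signal drops by more than 5 SD from the mean control signal, in both duplicate plates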;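 also: plate controls were acetylcholine ECmax control wells for no effect and buffer only wells for full effect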
# TRPC4 ctr mod: tests whether TRPC6 modulators also affect mouse TRPC4; shares compounds with TRPC6 inhibitor; HEK293 TRPC4/mu-opioid, membrane potential fluorescence; percent change from control (negative = decrease, positive = increase), % at 10 µM; actives 69% (n = 2,400);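 active = membrane potential signal moved up or down beyond 5 SD of buffer control wells, in both duplicate plates, actives on both sides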;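 also: plate controls were assay buffer wells for no effect and DAMGO maximal-effect wells for full effect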
# TRPC4 ctr inh 2: mouse TRPC4 off-target activity of TRPC6 modulators, second screen; actives 55% (n = 2,400); shares compounds with TRPC6 inhibitor; HEK293 TRPC4/mu-opioid, membrane potential dye fluorescence; stimulated with maximal-effect DAMGO; inhibition, % at 10 µM; AID 488928;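 active = drop in membrane potential signal beyond 5 SD of the control wells in both duplicate plates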;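 also: TRPC4 counter screen for TRPC6 hits run under conditions tuned for TRPC6 not TRPC4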
# TRPC6 inh conf: confirmation of mouse TRPC6 inhibitors; HEK293-TRPC6, membrane potential dye, ACh-evoked depolarization; actives 43% (n = 3,300); AID 488960; shares compounds with TRPC6 inhibitor; inhibition, % at 10 µM;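 active = fluorescence ratio falls more than 5 SD below the full-stimulation control mean, in both duplicate runs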;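 also: integrated fluorescence ratio of peak minus minimum over baseline after agonist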
# TRPC6 act confirm: mouse TRPC6 activator confirmation. HEK293-TRPC6 membrane potential dye fluorescence, FDSS. shares compounds with TRPC6 inhibitor. actives 11% (n = 2,800). activation, % at 10 µM;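 active = ratio signal rise beyond 5 SD above unstimulated control wells' mean, seen in both duplicate runs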;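 also: plate controls were buffer EC0 wells for no effect and acetylcholine ECmax response for full effect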
# * = called active by the depositor; i = inactive; x = no result shown; + = active, no number.
SMILES,TRPC4 potent,TRPC4 block,TRPC6 inhibitor,TRPC6 act,TRPC4 act,HEK293 MPD ctr-2,HEK293 MPD ctr 2-2,TRPC4 ctr mod,TRPC4 ctr inh 2,TRPC6 inh conf,TRPC6 act confirm,others
CCCCN1C=CC(=C2N=c3cccc([N+](=O)[O-])c3=N2)C=C1,i,i,-5.6*,i,i,-132%*,78%*,-20%*,49%*,58%*,i,
CCCCCC(=O)NC(=S)Nc1ccc2oc(=O)ccc2c1,i,i,-6.4*,i,i,i,i,-14%*,i,i,i,
CCCOc1ccc(N2C(=O)CC(N3CCN(c4nc5ccccc5s4)CC3)C2=O)cc1 (stereo not given),i,i,i,i,i,x,x,x,x,x,x,
CN1CCN(c2ccc(Nc3ccnc4cc(Cl)ccc34)cc2)CC1,i,i,-6.4*,i,i,-106%*,i,-24%*,52%*,46%*,i,
COc1cc(C(=O)Nc2cc3c4c(c2)CC(=O)N4CCC3)cc(OC)c1OC,i,i,i,i,i,x,x,x,x,x,x,
COc1ccc(OC)c(C(c2nnnn2Cc2ccccc2)N2CCN(C3CCCCC3)CC2)c1 (stereo not given),i,i,-5.7*,i,i,132%*,i,i,65%*,40%*,x,
N#C/C(=C\c1c(N2CCCCC2)nc2ccccn2c1=O)S(=O)(=O)c1ccccc1,i,i,-5.3*,i,i,i,i,-14%*,48%*,i,i,
CCCCOc1ccc(Br)cc1/C(C)=N/NC1=NCCN1,i,i,-7.3*,i,i,x,x,x,x,i,i,TRPC4 sel inh 2=27%*;TRPC4 spec=15%*;HEK293 MPD ctr 2-1=233%*;HEK293 MPD ctr-1=8.4%*
CCC(C)NC(=S)Nc1ccc2nc(N3CCOCC3)cc(C)c2c1 (stereo not given),i,i,i,i,i,x,x,x,x,x,x,
CCOC(=O)c1cn(CC2CC2)c2cc(F)c(F)cc2c1=O,i,i,-5.4*,i,i,-276%*,i,-48%*,59%*,53%*,i,
Cc1ccc(-c2nc(C(=O)NCCCN(C)C)cc3c2[nH]c2ccccc23)cc1,i,i,-9.8*,i,i,x,x,x,x,78%*,i,TRPC4 sel inh 2=30%*;TRPC4 spec=-21%*;HEK293 MPD ctr 2-1=30%*;HEK293 MPD ctr-1=-255%*
COc1ccc(OCC(=O)NC(=S)Nc2ccc(S(=O)(=O)Nc3cc(C)on3)cc2)cc1,i,i,i,i,i,x,x,x,x,x,x,
CN1CCN(c2ccc(S(=O)(=O)N3CCCCC3)cc2NC(=O)c2ccc(F)cc2F)CC1,16*,i,-9*,i,i,x,x,x,x,i,i,TRPC4 sel inh 2=70%*;TRPC4 spec=i;HEK293 MPD ctr 2-1=278%*;HEK293 MPD ctr-1=0.3%*
O=C(NC1CC1)c1c[nH]c2ccc(S(=O)(=O)Nc3cccc(C(F)(F)F)c3)cc2c1=O,i,i,-5.2*,i,i,i,i,i,i,i,x,
O=C1CCc2cc(S(=O)(=O)Nc3ccccc3F)cc3c2N1CCC3,i,i,i,i,i,x,x,x,x,x,x,
CCOCCCNC(=O)CCCOc1ccccc1,i,i,-5.5*,i,i,i,i,i,i,i,i,
Cc1cc(C)n(-c2nc(SCCN(C)C)c3c4c(sc3n2)COC(C)(C)C4)n1,i,i,-9.8*,i,i,x,x,x,x,57%*,i,TRPC4 sel inh 2=48%*;TRPC4 spec=-15%*;HEK293 MPD ctr 2-1=i;HEK293 MPD ctr-1=-304%*
CC1CCN(C(=O)N2c3ccccc3Sc3ccccc32)CC1,i,i,i,i,i,x,x,x,x,x,x,
O/C(=C\c1ccc2ccccc2n1)c1ccncc1,i,i,i,46*,66*,+,+,186%*,48%*,x,314%*,
CCOC(=O)C1=C(CN2CCN(C(=O)c3ccco3)CC2)NC(=O)NC1c1ccccc1 (stereo not given),i,i,i,i,i,x,x,x,x,x,x,
COc1ccc(C(=O)NNC(=S)Nc2ccccc2)cc1,i,i,i,i,i,x,x,x,x,x,x,
CCCCCCN1C=CC=C/C1=C\C=C(C#N)C#N,i,i,i,13*,i,253%*,i,75%*,i,i,102%*,
Cc1ccc2c(nc3s/c(=C\c4ccc(-c5ccccc5C(=O)O)o4)c(=O)n32)c1C,i,-8*,i,78*,189*,+,i,408%*,i,i,592%*,
COc1ccc(Cc2nnc(NC(=O)Nc3ccccc3)s2)cc1OC,i,i,i,i,i,x,x,x,x,x,x,
CC(C)(C)C1CCc2c(sc3ncn(N)c(=N)c23)C1 (stereo not given),i,i,-6.5*,i,i,i,i,-16%*,67%*,46%*,i,
Cc1ccccc1C(OCCN(C)C)c1ccccc1 (stereo not given),i,i,-5*,i,i,193%*,i,32%*,i,58%*,x,
C[N+]1(C)CCCC(OC(=O)C(O)(c2ccccc2)c2ccccc2)C1 (stereo not given),i,i,-13*,i,i,x,x,x,x,94%*,i,TRPC4 sel inh 2=i;TRPC4 spec=i;HEK293 MPD ctr 2-1=-23%*;HEK293 MPD ctr-1=i

# Screens as filed in PubChem.
